Here are results for 16 compounds from ChEMBL document CHEMBL1156857, “N-Acetamideindolecarboxylic acid allosteric 'finger-loop' inhibitors of the hepatitis C virus NS5B polymerase: discovery and initial optimization studies” (Bioorg Med Chem Lett, 2010).

In brackets after ≈: the same amount, converted by molar mass.

Series [1] can be described thus: Lipophilicity, log D at pH 7.4. Conditions: buffer. Format: physicochemical.
A further series has as its system Hepatitis C virus. The series can be described thus: Antiviral activity against Hepatitis C virus subtype 1b infected in human Huh7 cells assessed as inhibition of viral RNA replication. Conditions: Hepatitis C virus, genotype 1b, Huh-7; read-out: EC50. Format: functional, organism-based, Hepacivirus hominis, genotype 1b, Huh-7. The method, boiled down:
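Stable subgenomic HCV genotype 1b replicon in Huh-7 cells carrying a modified luciferase reporter. EC50 from duplicate or more determinations. Some inhibitors were also run in a 72 h replicon format, with HCV RNA normalized to total cellular RNA. Cytotoxicity checked as TC50.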

The nature of series [2]: (§1) Permeability from apical to basolateral side of the human Caco-2 cells at pH 7.4. Format: ADME, cell-based. The conditions noted are these: Caco-2, pH 7.4, read-out: permeability. The method, boiled down:
(§2)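 Caco-2 permeability measured in the apical-to-basal direction at pH 7.4.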

The nature of series [3]: Half life in human liver microsomes at 2 uM. Format: ADME, Microsome. The method, boiled down:
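Human liver microsomes incubated with test compound at 2 µM. Stability reported as T1/2 in min.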

Series [4] is described as follows: Inhibition of histidine-tagged HCV NS5Bdelta21 by scintillation proximity assay. Details: species or system Hepacivirus hominis. The essentials: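 Soluble truncated NS5B at 12 nM. Reaction contains 0.01% w/v BSA, with no dodecyl-β-D-maltoside or IGEPAL. Other conditions follow an earlier method. IC50 is the mean of duplicate experiments on two separate weighings.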

Series [5] can be described thus: Inhibition of calf thymus DNA-directed RNA polymerase 2. Also noted: species or system Bos taurus.
A further series deals with Cytochrome P450 3A4 (Homo sapiens, UniProt P08684). The series can be described thus: Inhibition of CYP3A4. Format: ADME. The essentials:
(§3)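 IC50s measured against CYP 1A2, 2C9, 2C19, 2D6 and 3A4 isozymes. The value reported is the lowest IC50, taken against the most sensitive isozyme.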

Series [6] in a line: Equilibrium solubility at pH 7.2 with amorphous solid after 24 hrs by shake flask method. Format: physicochemical. Conditions: buffer.
The target in another series is Cytochrome P450 2C19 (Homo sapiens, UniProt P33261). The series can be described thus: Inhibition of CYP2C19. Format: ADME. The essentials: as §3
Sequence of Cytochrome P450 2C19 (P33261 whole entry): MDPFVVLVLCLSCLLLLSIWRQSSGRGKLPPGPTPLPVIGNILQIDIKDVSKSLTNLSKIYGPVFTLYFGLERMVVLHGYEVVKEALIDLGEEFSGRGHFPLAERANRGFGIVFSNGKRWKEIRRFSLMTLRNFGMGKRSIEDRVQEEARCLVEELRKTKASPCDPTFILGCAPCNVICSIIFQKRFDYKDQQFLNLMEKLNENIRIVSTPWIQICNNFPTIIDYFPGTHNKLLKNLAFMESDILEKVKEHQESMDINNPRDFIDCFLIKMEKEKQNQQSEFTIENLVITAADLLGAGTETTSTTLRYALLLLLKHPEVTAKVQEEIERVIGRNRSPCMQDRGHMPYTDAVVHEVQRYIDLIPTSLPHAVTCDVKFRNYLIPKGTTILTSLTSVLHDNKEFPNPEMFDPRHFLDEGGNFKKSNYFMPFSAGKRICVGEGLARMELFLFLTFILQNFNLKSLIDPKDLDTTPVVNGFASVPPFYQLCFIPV
In the next series the test system is Caco-2. The series is described as §1. Format: ADME, cell-based. The conditions noted are these: caco-2, pH 7.4, BLD = below limit of detection. The method, boiled down: as §2
A short description of series [7]: Half life in rat liver microsomes at 2 uM. Format: ADME, Microsome.
A further series concerns the target Cytochrome P450 2C9 (Homo sapiens, UniProt P11712). The series can be described thus: Inhibition of CYP2C9. Format: ADME. The essentials:
as §3

Sequence of Cytochrome P450 3A4 (P08684 whole entry): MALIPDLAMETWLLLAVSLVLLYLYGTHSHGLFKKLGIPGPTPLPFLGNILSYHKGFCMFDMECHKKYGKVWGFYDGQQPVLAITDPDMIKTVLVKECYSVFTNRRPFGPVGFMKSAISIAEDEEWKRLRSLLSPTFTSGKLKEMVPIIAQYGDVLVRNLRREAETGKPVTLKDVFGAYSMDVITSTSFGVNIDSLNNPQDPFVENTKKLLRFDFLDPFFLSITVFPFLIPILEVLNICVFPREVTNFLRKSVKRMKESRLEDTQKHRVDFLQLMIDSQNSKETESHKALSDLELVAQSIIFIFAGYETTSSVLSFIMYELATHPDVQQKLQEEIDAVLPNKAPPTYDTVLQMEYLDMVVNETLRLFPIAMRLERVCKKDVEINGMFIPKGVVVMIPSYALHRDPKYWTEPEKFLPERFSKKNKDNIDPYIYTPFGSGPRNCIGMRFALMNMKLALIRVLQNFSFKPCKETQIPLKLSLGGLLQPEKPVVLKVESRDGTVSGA
Sequence of Cytochrome P450 2C9 (P11712 whole entry): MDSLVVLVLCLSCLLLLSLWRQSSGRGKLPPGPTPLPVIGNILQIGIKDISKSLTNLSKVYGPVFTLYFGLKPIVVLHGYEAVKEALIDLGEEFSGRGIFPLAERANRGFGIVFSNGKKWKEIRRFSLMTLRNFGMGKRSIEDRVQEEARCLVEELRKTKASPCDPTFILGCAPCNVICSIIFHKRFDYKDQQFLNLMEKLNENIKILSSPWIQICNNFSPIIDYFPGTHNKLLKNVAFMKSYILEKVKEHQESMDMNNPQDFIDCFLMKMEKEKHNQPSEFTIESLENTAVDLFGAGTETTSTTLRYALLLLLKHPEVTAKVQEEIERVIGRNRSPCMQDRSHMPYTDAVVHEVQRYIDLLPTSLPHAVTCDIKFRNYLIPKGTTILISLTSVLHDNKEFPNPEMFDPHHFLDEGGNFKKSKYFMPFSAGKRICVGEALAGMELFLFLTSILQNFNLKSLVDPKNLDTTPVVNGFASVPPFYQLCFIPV

For the compound `CN(C)C(=O)Cn1c(-c2ccoc2)c(C2CCCCC2)c2ccc(C(=O)O)cc21`, the logD in series [1] is 1.45. The half-maximal effective concentration (EC50) in the series with Hepatitis C virus came out at 800 nM. Besides, in series [2], the Papp A→B amounted to 12.8 ×10⁻⁶ cm/s. This compound displayed a half-life at 2 µM in [3] of 4.17 h. The IC50 in [4] is 20 nM; in series [5] it was greater than 250000 nM; at Cytochrome P450 3A4, “>= 26 uM”. The solubility (thermodynamic) at 24 h in series [6] is 240 µg/mL (≈ 608 µM).

In the case of `Cn1c(-c2ccoc2)c(C2CCCCC2)c2ccc(C(=O)O)cc21`, the log distribution coefficient (logD) in series [1] amounted to 3.26. For the same compound, the concentration for a half-maximal effect (EC50) in the series with Hepatitis C virus stood at 4200 nM. Besides, in [4], 16 nM corresponded to half-maximal inhibition (IC50).

For `O=C(O)c1ccc2c(C3CCCCC3)c(-c3cc4ccccc4s3)n(CC(=O)N3CCC(N4CCCC4)CC3)c2c1`, in the series on Hepatitis C virus, the EC50 worked out at 1000 nM. Also, the figures for the half-inhibitory concentration (IC50) in [4] and in [5] were 160 nM and greater than 250000 nM, respectively.

Take `O=C(O)c1ccc2c(C3CCCCC3)c(-c3ccccc3)n(CC(=O)N3CCC(N4CCCC4)CC3)c2c1`: the EC50 with Hepatitis C virus was determined as 380 nM. For the same compound, the Papp A→B in series [2] was less than 0.1 ×10⁻⁶ cm/s. The compound also displayed a half-life at 2 µM in series [3] of 1.85 h. The half-inhibitory concentration (IC50) in [4] was 40 nM; in series [5], greater than 250000 nM. Moreover, the solubility (thermodynamic) at 24 h in [6] worked out at 47 µg/mL (≈ 91.5 µM).

Consider `O=C(O)c1ccc2c(C3CCCCC3)c(-c3ccco3)n(CC(=O)N3CCC(N4CCCC4)CC3)c2c1`, for which the 50% effective concentration (EC50) in the series on Hepatitis C virus was 1200 nM. Also, the IC50 was 30 nM in series [4] and greater than 250000 nM in series [5].

With `O=C(O)c1ccc2c(C3CCCCC3)c(-c3cnccn3)n(CC(=O)N3CCC(N4CCCC4)CC3)c2c1`, in the series with Hepatitis C virus, the EC50 was found to be 10000 nM. Besides, the 50% inhibitory concentration (IC50) in [4] was 60 nM; in series [5], greater than 250000 nM.

Regarding `O=C(O)c1ccc2c(C3CCCCC3)c(-c3ccoc3)n(CC(=O)N3CCC(N4CCCC4)CC3)c2c1`, the EC50 in the series on Hepatitis C virus was 380 nM. Also, in series [2], the Papp A→B was found to be 1.4 ×10⁻⁶ cm/s. In series [3], the half-life at 2 µM is greater than 5 h. For the same compound, the figures for the IC50 in [4] and in series [5] were 20 nM and greater than 250000 nM, respectively. The compound also came in with a thermodynamic solubility at 24 h in series [6] of 79 µg/mL (≈ 157 µM).

Regarding `O=C(O)c1ccc2c(C3CCCCC3)c(-c3ccsc3)n(CC(=O)N3CCC(N4CCCC4)CC3)c2c1`, the EC50 in the series with Hepatitis C virus amounted to 1000 nM. Further, the IC50 in [4] is 30 nM; in series [5], greater than 250000 nM.

Take `O=C(O)c1ccc2c(C3CCCCC3)c(-c3cccs3)n(CC(=O)N3CCC(N4CCCC4)CC3)c2c1`: the IC50 was no less than 11000 nM against Cytochrome P450 2C19, 20 nM in series [4] and greater than 250000 nM in [5]. Moreover, the EC50 with Hepatitis C virus stood at 460 nM. In series [2], the Papp A→B turned out to be 0.2 ×10⁻⁶ cm/s. For the same compound, the half-life at 2 µM in [3] was greater than 5 h. In [6], this compound yielded a solubility (thermodynamic) at 24 h of 60 µg/mL (≈ 115 µM).

Take `CCN1CCN(C(=O)Cn2c(-c3ccoc3)c(C3CCCCC3)c3ccc(C(=O)O)cc32)CC1`: the half-maximal effective concentration (EC50) in the series on Hepatitis C virus stood at 410 nM. Moreover, in [2], the Papp A→B was determined as 6.5 ×10⁻⁶ cm/s. In series [3], this compound had a half-life at 2 µM greater than 5 h. In addition, the figures for the concentration for half-maximal inhibition (IC50) (in series [4]; in series [5]; on Cytochrome P450 3A4 (read-out: IC50)) were 30 nM, greater than 250000 nM and no less than 16000 nM, respectively. The compound further returned a thermodynamic solubility at 24 h in series [6] of 12 µg/mL (≈ 25.9 µM).

Turning to `CC(C)N1CCN(C(=O)Cn2c(-c3ccoc3)c(C3CCCCC3)c3ccc(C(=O)O)cc32)CC1`, in the series on Hepatitis C virus, the EC50 worked out at 830 nM. Further, the Papp A→B in series [2] is 7 ×10⁻⁶ cm/s. This compound came in with a half-life at 2 µM in series [3] greater than 5 h. Besides, the half-inhibitory concentration (IC50) was 40 nM in series [4], greater than 250000 nM in series [5] and no less than 8000 nM on Cytochrome P450 3A4 (read-out: IC50). The compound also returned a solubility (thermodynamic) at 24 h in series [6] of 18 µg/mL (≈ 37.7 µM).

Turning to `O=C(O)c1ccc2c(C3CCCCC3)c(-c3cc4ccccc4s3)n(CC(=O)N3CCOCC3)c2c1`, in the series on Hepatitis C virus, the EC50 was found to be 1100 nM. Besides, the half-maximal inhibitory concentration (IC50) in [4] was 160 nM; in series [5], greater than 250000 nM.

For the compound `CN1CCN(C(=O)Cn2c(-c3ccoc3)c(C3CCCCC3)c3ccc(C(=O)O)cc32)CC1`, the 50% effective concentration (EC50) with Hepatitis C virus was found to be 450 nM. Moreover, in [2], the Papp A→B amounted to 1.7 ×10⁻⁶ cm/s. In addition, the half-life at 2 µM in series [3] was determined as 1.17 h. In addition, the IC50 in series [4] was 40 nM; in series [5], greater than 250000 nM. In series [6], the solubility (thermodynamic) at 24 h came to 7 µg/mL (≈ 15.6 µM).

On to `CN(CCO)C(=O)Cn1c(-c2ccoc2)c(C2CCCCC2)c2ccc(C(=O)O)cc21`, for which, in the series on Hepatitis C virus, the EC50 turned out to be 1500 nM. Moreover, the permeability entry with Caco-2 is “BLD”. In series [3], this compound returned a half-life at 2 µM of 4.58 h. For the same compound, the concentration for half-maximal inhibition (IC50) was 20 nM in series [4] and greater than 250000 nM in [5]. This compound registered a thermodynamic solubility at 24 h in [6] of 1300 µg/mL (≈ 3060 µM).

As to `CN1CCC(N(C)C(=O)Cn2c(-c3ccoc3)c(C3CCCCC3)c3ccc(C(=O)O)cc32)CC1`, in the series with Hepatitis C virus, the EC50 amounted to 130 nM. Also, the Papp A→B in series [2] stood at 0.2 ×10⁻⁶ cm/s. The same compound had a half-life at 2 µM in series [3] greater than 5 h. Besides, the concentration for half-maximal inhibition (IC50) in [4] was 20 nM; in [5], greater than 250000 nM. Moreover, the solubility (thermodynamic) at 24 h in series [6] worked out at 290 µg/mL (≈ 607 µM).

Regarding `O=C(O)c1ccc2c(C3CCCCC3)c(-c3ccoc3)n(CC(=O)N3CCOCC3)c2c1`, in the series with Hepatitis C virus, the EC50 was 600 nM. In addition, in series [2], the Papp A→B was determined as 5.2 ×10⁻⁶ cm/s. In addition, the half-life at 2 µM in series [7] was 4.8 h; in series [3] it was greater than 5 h. In addition, the concentration for half-maximal inhibition (IC50) against Cytochrome P450 2C9 was no less than 24000 nM; in series [4], 30 nM; in series [5], greater than 250000 nM. The compound also gave a thermodynamic solubility at 24 h in series [6] of 105 µg/mL (≈ 241 µM).
